Molecules are shown by their SMILES.

The target in experiment [1] is T1, Glucagon-like peptide 1 receptor (Rattus norvegicus) (UniProt P32301).
T1 sequence (whole entry): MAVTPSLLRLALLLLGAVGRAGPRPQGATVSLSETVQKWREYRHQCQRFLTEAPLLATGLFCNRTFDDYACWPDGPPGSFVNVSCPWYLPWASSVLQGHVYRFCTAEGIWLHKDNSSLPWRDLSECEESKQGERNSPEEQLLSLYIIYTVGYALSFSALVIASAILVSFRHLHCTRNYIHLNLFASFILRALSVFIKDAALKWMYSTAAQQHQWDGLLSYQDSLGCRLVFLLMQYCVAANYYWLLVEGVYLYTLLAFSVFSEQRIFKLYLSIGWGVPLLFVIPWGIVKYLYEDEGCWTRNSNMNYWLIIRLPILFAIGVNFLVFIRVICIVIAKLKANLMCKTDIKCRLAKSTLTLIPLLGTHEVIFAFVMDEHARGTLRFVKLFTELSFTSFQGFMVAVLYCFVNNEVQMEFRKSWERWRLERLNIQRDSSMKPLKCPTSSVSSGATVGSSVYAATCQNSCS
Briefly: Inhibition of [125I]Exendin (9-39) binding to rat GLP1R expressed in HEK293 cells. On the set-up: concentration or dose not given beside the values. Conditions: concentration not given here. Format: cell-based. Put shortly: (§1)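 Membranes (17 μg protein) from HEK293 cells stably expressing rat GLP-1R were preincubated 5 h at 4 °C with FlashBlue beads (150 μg). Then 40 pM [125I]GLP-1(7−36) amide or [125I]Exendin(9−39) was added with aprotinin 2 μg/mL, leupeptin 100 μM and test compound at varied concentrations. Incubated overnight at 4 °C, then bound radioactivity counted. Mean ± SEM of two independent experiments.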

For experiment [2], the target named is T1, Glucagon-like peptide 1 receptor (Rattus norvegicus). Briefly: Agonist activity at rat GLP1R expressed in HEK293 cells assessed as stimulation of cAMP levels incubated for 6 hrs by multiple response element/cAMP response element (MRE/CRE)-driven reporter gene assay relative to 10 nM GLP1. The experiment is classed as functional, cell-based. In short, it runs like this:
(§2)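 Stable HEK293 line co-expressing rat GLP-1R (pCMV-Tag2B) and a luciferase reporter with 3× MRE plus 1× CRE, seeded at 40000 cells/well and cultured overnight. Compounds in DMSO or GLP-1(7−37) were added for 6 h, then cells were lysed and luciferase read (Steady-Glo). The 10 nM GLP-1 maximum was taken as 100%. Mean ± SEM of two independent experiments; some values come from a single run.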
In general terms: Changes in cAMP serve as a functional read-out for many G protein-coupled receptors.

Experiment [3] has the same target. Briefly: Inhibition of [125I]GLP1 (7-36) amide binding to rat GLP1R expressed in HEK293 cells relative to untreated control. Format: cell-based. As to conditions: concentration not given here. Set-up: concentration or dose not given beside the values. In short, it runs like this: as §1
In experiment [4] the target is T2, Glucagon-like peptide 1 receptor (Rattus norvegicus, UniProt P32301).
T2 sequence (P32301 whole entry): T1 sequence (whole entry)
In words: Agonist activity at rat GLP1R expressed in HEK293 cells assessed as stimulation of cAMP levels incubated for 6 hrs by multiple response element/cAMP response element (MRE/CRE)-driven reporter gene assay. The experiment is classed as functional, cell-based. In short, it runs like this: as §2

For experiment [5], the target named is T2, Glucagon-like peptide 1 receptor. Briefly: Inhibition of [125I]GLP1 (7-36) amide binding to rat GLP1R expressed in HEK293 cells. Format: cell-based. In short, it runs like this: as §1

In the case of `COc1cc([C@H]2[C@](NC(=O)c3ccc(NC(=O)C4CCCC4)cc3)(C(=O)O)[C@@H](c3ccc(OC(=O)c4cccs4)c(OC)c3)[C@@]2(NC(=O)c2ccc(NC(=O)C3CCCC3)cc2)C(=O)O)ccc1OC(=O)c1cccs1`, the values for the inhibition in experiment [1] and in experiment [3] were 37.9% and 39.3%, respectively. The Efficacy in experiment [2] was found to be 35.9%. Besides, the EC50 (in general, the concentration needed to bring the measured effect to its halfway point) in experiment [4] turned out to be 0.657 µM. Besides, the IC50 (as a rule, the concentration that gives 50% inhibition) in experiment [5] amounted to 0.3 µM.
For `COc1cc([C@H]2[C@](NC(=O)c3ccc(NC(=O)OC(C)(C)C)cc3)(C(=O)O)[C@@H](c3ccc(OC(=O)C(C)C)c(OC)c3)[C@]2(NC(=O)c2ccc(NC(=O)OC(C)(C)C)cc2)C(=O)O)ccc1OC(=O)C(C)C`, in that order: 34.8%, 47.2%, 65%, 1.38 µM and 7.5 µM.
In the case of `COc1cc([C@H]2[C@](NC(=O)c3ccc(NC(=O)C4CC4)cc3)(C(=O)O)[C@@H](c3ccc(OC(=O)c4cccs4)c(OC)c3)[C@]2(NC(=O)c2ccc(NC(=O)C3CC3)cc2)C(=O)O)ccc1OC(=O)c1cccs1`, the values for the inhibition in experiment [1] and in experiment [3] were 67.8% and 86.4%, respectively. Moreover, the Efficacy in experiment [2] was found to be 84.2%. Also, the concentration for a half-maximal effect (EC50) in experiment [4] worked out at 0.148 µM. Also, the IC50 in experiment [5] came out at 1.2 µM.
Consider `COc1cc([C@H]2[C@](NC(=O)c3ccc(NC(=O)OC(C)(C)C)cc3)(C(=O)O)[C@@H](c3ccc(OC(=O)c4ccc(C)s4)c(OC)c3)[C@]2(NC(=O)c2ccc(NC(=O)OC(C)(C)C)cc2)C(=O)O)ccc1OC(=O)c1ccc(C)s1`, for which the inhibition (commonly the relative decrease from the control value, in per cent) in experiment [1] is 29.4%; in experiment [3], 40.1%. Further, the Efficacy in experiment [2] was found to be 67%. In addition, the EC50 in experiment [4] is 19.1 µM. This compound also returned an IC50 in experiment [5] of 17.5 µM.
In the case of `CNC(=S)Nc1ccc(C(=O)N[C@]2(C(=O)O)[C@H](c3ccc(OC(=O)c4cccs4)c(OC)c3)[C@@](NC(=O)c3ccc(NC(=S)NC)cc3)(C(=O)O)[C@@H]2c2ccc(OC(=O)c3cccs3)c(OC)c2)cc1`, the inhibition in experiment [1] came out at 70.1%; in experiment [3], 72.7%. For the same compound, the Efficacy in experiment [2] was 68%. The concentration giving a half-maximal response (EC50) in experiment [4] stood at 9.12 µM. The IC50 in experiment [5] turned out to be 1.4 µM.
In the case of `COc1cc([C@H]2[C@](NC(=O)c3ccc(NC(=O)OC(C)(C)C)cc3)(C(=O)O)[C@@H](c3ccc(OC(=O)c4cccs4)c(OC)c3)[C@@]2(NC(=O)c2ccc(NC(=O)OC(C)(C)C)cc2)C(=O)O)ccc1OC(=O)c1cccs1`, the inhibition stood at 55.9% in experiment [1] and 64.7% in experiment [3]. Further, the Efficacy in experiment [2] was below 15%. Further, the EC50 in experiment [4] is above 20 µM. In experiment [5], this compound registered an IC50 of 3.6 µM.
For `COc1cc([C@H]2[C@](NC(=O)c3ccc(NC(=O)OC(C)(C)C)cc3)(C(=O)O)[C@@H](c3ccc(OC(=O)C45CC6CC(CC(C6)C4)C5)c(OC)c3)[C@]2(NC(=O)c2ccc(NC(=O)OC(C)(C)C)cc2)C(=O)O)ccc1OC(=O)C12CC3CC(CC(C3)C1)C2`, in that order: 63.5%, 75.8%, 86%, 2.15 µM and 3.6 µM.
For `COc1cc([C@H]2[C@](NC(=O)c3ccc(NC(=O)OC(C)(C)C)cc3)(C(=O)OC)[C@@H](c3ccc(OC(=O)c4cccs4)c(OC)c3)[C@]2(NC(=O)c2ccc(NC(=O)OC(C)(C)C)cc2)C(=O)OC)ccc1OC(=O)c1cccs1`, in that order: below 15%, below 15%, below 15%, above 20 µM and above 20 µM.
For `CCOc1cc([C@H]2[C@](NC(=O)c3ccc(NC(=O)OC(C)(C)C)cc3)(C(=O)O)[C@@H](c3ccc(OC(=O)c4cccs4)c(OCC)c3)[C@]2(NC(=O)c2ccc(NC(=O)OC(C)(C)C)cc2)C(=O)O)ccc1OC(=O)c1cccs1`, in that order: below 15%, 50.2%, 85.6%, 0.326 µM and 3.1 µM.
Take `COc1cc([C@H]2C[C@]2(NC(=O)c2ccc(NC(=O)OC(C)(C)C)cc2)C(=O)O)ccc1OC(=O)c1cccs1`: the inhibition in experiment [1] and in experiment [3] was below 15% each time. The Efficacy in experiment [2] is below 15%. Also, the EC50 in experiment [4] is above 20 µM. The compound further returned an IC50 in experiment [5] above 20 µM.
Take `CC(C)(C)OC(=O)Nc1ccc(C(=O)N[C@]2(C(=O)O)[C@H](c3cccc(OCc4ccccc4)c3)[C@@](NC(=O)c3ccc(NC(=O)OC(C)(C)C)cc3)(C(=O)O)[C@@H]2c2cccc(OCc3ccccc3)c2)cc1`: the inhibition in experiment [1] and in experiment [3] was below 15% in each case. Besides, the Efficacy in experiment [2] is below 15%. Further, in experiment [4], the concentration for a half-maximal effect (EC50) was above 20 µM. The same compound returned an IC50 in experiment [5] above 20 µM.
On to `COc1cc([C@H]2[C@](NC(=O)c3ccc(NC(=O)CCl)cc3)(C(=O)O)[C@@H](c3ccc(OC(=O)c4cccs4)c(OC)c3)[C@]2(NC(=O)c2ccc(NC(=O)CCl)cc2)C(=O)O)ccc1OC(=O)c1cccs1`, for which the inhibition in experiment [1] was determined as 32.9%; in experiment [3], 43.8%. The Efficacy in experiment [2] came out at 58%. Besides, the concentration for a half-maximal effect (EC50) in experiment [4] amounted to 3.8 µM. The IC50 in experiment [5] worked out at 8.5 µM.
As to `COc1cc([C@H]2[C@](NC(=O)c3ccc(NC(=O)C(C)C)cc3)(C(=O)O)[C@@H](c3ccc(OC(=O)C4CCC4)c(OC)c3)[C@]2(NC(=O)c2ccc(NC(=O)C(C)C)cc2)C(=O)O)ccc1OC(=O)C1CCC1`, the values for the inhibition in experiment [1] and in experiment [3] were 36.8% and 47.9%, respectively. The Efficacy in experiment [2] was found to be 50.7%. Also, in experiment [4], the EC50 was found to be 15.8 µM. The same compound had an IC50 in experiment [5] of 9.6 µM.
Consider `COc1cc([C@H]2[C@](NC(=O)c3ccc(NC(=O)OC(C)(C)C)cc3)(C(=O)O)[C@@H](c3ccc(OC(=O)c4cccs4)c(OC)c3)[C@]2(NC(=O)c2ccc(NC(=O)OC(C)(C)C)cc2)C(=O)O)ccc1OC(=O)c1cccs1` (stereo in doubt), for which, in experiment [4], the 50% effective concentration (EC50) amounted to 0.371 µM. The compound further displayed an IC50 in experiment [5] of 0.6 µM.
Take `CCCC(=O)Oc1ccc([C@H]2[C@](NC(=O)c3ccc(NC(=O)OC(C)(C)C)cc3)(C(=O)O)[C@@H](c3ccc(OC(=O)CCC)c(OC)c3)[C@]2(NC(=O)c2ccc(NC(=O)OC(C)(C)C)cc2)C(=O)O)cc1OC`: the inhibition in experiment [1] was 53.8%; in experiment [3] it was 65.1%. The Efficacy in experiment [2] worked out at 86%. Also, the EC50 in experiment [4] is 3.33 µM. Besides, the IC50 in experiment [5] was 7.5 µM.
Turning to `CC(C)(C)OC(=O)Nc1ccc(C(=O)N[C@]2(C(=O)O)[C@H](c3ccccc3)[C@@](NC(=O)c3ccc(NC(=O)OC(C)(C)C)cc3)(C(=O)O)[C@@H]2c2ccccc2)cc1`, the inhibition in experiment [1] and in experiment [3] was below 15% each time. In addition, the Efficacy in experiment [2] was below 15%. In experiment [4], the EC50 is above 20 µM. Also, in experiment [5], the 50% inhibitory concentration (IC50) was above 20 µM.
With `COc1cc([C@H]2[C@](NC(=O)c3ccc(NC(=O)OC(C)(C)C)cc3)(C(=O)O)[C@@H](c3ccc(OC(=O)c4cccs4)c(OC)c3)[C@]2(NC(=O)c2ccc(NC(=O)OC(C)(C)C)cc2)C(=O)O)ccc1OC(=O)c1cccs1` (stereo in doubt; 3), the EC50 in experiment [4] came out at 0.847 µM. For the same compound, the IC50 in experiment [5] came to 1.6 µM.
Turning to `COc1cc([C@H]2[C@](NC(=O)c3ccc(NC(=O)OC(C)(C)C)cc3)(C(=O)O)[C@@H](c3ccc(OC(C)=O)c(OC)c3)[C@]2(NC(=O)c2ccc(NC(=O)OC(C)(C)C)cc2)C(=O)O)ccc1OC(C)=O`, the inhibition was below 15% in experiment [1] and 43.6% in experiment [3]. Also, the Efficacy in experiment [2] was found to be 43.6%. In addition, the EC50 in experiment [4] turned out to be 8.31 µM.
As for `COc1cc([C@H]2[C@](NC(=O)c3ccc(NC(=O)OC(C)(C)C)cc3)(C(=O)O)[C@@H](c3ccc(OC(=O)c4ccco4)c(OC)c3)[C@]2(NC(=O)c2ccc(NC(=O)OC(C)(C)C)cc2)C(=O)O)ccc1OC(=O)c1ccco1`, the inhibition in experiment [1] came to 8.3%; in experiment [3], 27.6%. The Efficacy in experiment [2] is below 15%. In addition, in experiment [4], the EC50 is above 20 µM.
For `COc1cc([C@H]2[C@](NC(=O)c3ccc(NC(=O)OC(C)(C)C)cc3)(C(=O)O)[C@@H](c3ccc(OCc4ccccc4)c(OC)c3)[C@]2(NC(=O)c2ccc(NC(=O)OC(C)(C)C)cc2)C(=O)O)ccc1OCc1ccccc1`, in that order: 14.3%, 10%, below 15% and above 20 µM.
With `COc1ccc([C@H]2[C@](NC(=O)c3ccc(NC(=O)OC(C)(C)C)cc3)(C(=O)O)[C@@H](c3ccc(OC)cc3)[C@]2(NC(=O)c2ccc(NC(=O)OC(C)(C)C)cc2)C(=O)O)cc1`, the inhibition in experiment [1] came to 2.4%; in experiment [3], 7.45%. The Efficacy in experiment [2] was 7.5%. Moreover, in experiment [4], the EC50 worked out at 9.4 µM.

The values above are taken from ChEMBL document CHEMBL2157924, “Cyclobutane derivatives as novel nonpeptidic small molecule agonists of glucagon-like peptide-1 receptor” (J Med Chem, 2012).
